Experimental data as given in ChEMBL document CHEMBL1124248, “Preparation and antischistosomal and antitumor activity of hycanthone and some of its congeners. Evidence for the mode of action of hycanthone” (1988).
Several values for one entry are separate records, joined by “and”; a condition that tells them apart may be missing. Identical values can stand only once.

Key:
Nucleic Acid [1] = assay: In vitro binding of [3H]HNMC to calf thymus DNA; type: nucleic-acid assay; conditions: Bos taurus
In short: (§1)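 0.02 µCi of 3H-labelled drug was added to 50 µg calf thymus DNA in 20 µL of 0.1 M citrate-phosphate buffer, pH 7. Incubated 1.5 h at 37 °C in the dark, diluted to 0.1 mL saline and dialyzed against saline at 4 °C for up to 4 days. Duplicate 10 µL samples taken from inside the bags at intervals were counted directly, or after TCA precipitation.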

Nucleic Acid [2] = assay: In vitro binding of [3H]HNMC to calf thymus DNA after precipitation with alcohol and TCA was measured; type: nucleic-acid assay; conditions: Bos taurus; in short: as §1
Nucleic Acid [3] = assay: In vitro binding of [3H]HNMC to calf thymus DNA after precipitation with alcohol and TCA was measured after 1 day; type: nucleic-acid assay; conditions: Bos taurus; in short: as §1
Nucleic Acid [4] = assay: In vitro binding of [3H]HNMC to calf thymus DNA after precipitation with alcohol and TCA was measured after 2 hours; type: nucleic-acid assay; conditions: Bos taurus; in short: as §1
Nucleic Acid [5] = assay: In vitro binding of [3H]HNMC to calf thymus DNA after precipitation with alcohol and TCA was measured after 2 day; type: nucleic-acid assay; conditions: Bos taurus; in short: as §1
Nucleic Acid [6] = assay: In vitro binding of [3H]HNMC to calf thymus DNA after precipitation with alcohol and TCA was measured after 3 days; type: nucleic-acid assay; conditions: Bos taurus; in short: as §1
Nucleic Acid [7] = assay: In vitro binding of [3H]HNMC to calf thymus DNA after precipitation with alcohol and TCA was measured after 4 day; type: nucleic-acid assay; conditions: Bos taurus; in short: as §1
Nucleic Acid [8] = assay: In vitro binding of [3H]HNMC to calf thymus DNA was measured after 1 day; type: nucleic-acid assay; conditions: Bos taurus; in short: as §1
Nucleic Acid [9] = assay: In vitro binding of [3H]HNMC to calf thymus DNA was measured after 2 days; type: nucleic-acid assay; conditions: Bos taurus; in short: as §1
Nucleic Acid [10] = assay: In vitro binding of [3H]HNMC to calf thymus DNA was measured after 2 hours; type: nucleic-acid assay; conditions: Bos taurus; in short: as §1
Nucleic Acid [11] = assay: In vitro binding of [3H]HNMC to calf thymus DNA was measured after 3 days; type: nucleic-acid assay; conditions: Bos taurus; in short: as §1
Nucleic Acid [12] = assay: In vitro binding of [3H]HNMC to calf thymus DNA was measured after 4 day; type: nucleic-acid assay; conditions: Bos taurus; in short: as §1
HeLa [13] = assay: Incorporation of 2*10e-5 M [3H]uridine in HeLa cells in presence of HNMC measured as TCA precipitable radioactivity compared with non treated controls; type: functional, cell-based; conditions: Homo sapiens
In short: (§2)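 HeLa cells (10^6 per duplicate tube) were incubated 1 h with drug. [3H]uridine was then added and incubation continued 1 h with drug present. Cells were washed with cold saline and precipitated with 10% TCA. Precipitates were collected on glass filters, TCA-washed and counted. Values are % TCA-precipitable radioactivity versus untreated controls.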

HeLa [14] = assay: Incorporation of 10e-5 M [3H]uridine in HeLa cells in absence of HNMC measured as TCA precipitable radioactivity compared with non treated controls; type: functional, cell-based; conditions: Homo sapiens
In short: (§3)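 HeLa cells (10^6 per duplicate tube) were exposed to drug for 1 h, washed three times with medium, then held 2 h in drug-free medium. [3H]uridine was added for 1 h. Cells were precipitated with 10% TCA, and precipitates were filter-collected and counted. Values are % TCA-precipitable radioactivity versus untreated controls.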

HeLa [15] = assay: Incorporation of 10e-5 M [3H]uridine in HeLa cells in presence of HNMC measured as TCA precipitable radioactivity compared with non treated controls; type: functional, cell-based; conditions: Homo sapiens; in short: as §2
HeLa [16] = assay: Incorporation of 2*10e-6 M [3H]uridine in HeLa cells in absence of HNMC measured as TCA precipitable radioactivity compared with non treated controls; type: functional, cell-based; conditions: Homo sapiens; in short: as §3
HeLa [17] = assay: Incorporation of 2*10e-6 M [3H]uridine in HeLa cells in presence of HNMC measured as TCA precipitable radioactivity compared with non treated controls; type: functional, cell-based; conditions: Homo sapiens; in short: as §2
HeLa [18] = assay: Binding of 1x 10e-4 M [3H]HNMC to HeLa DNA; type: functional, Homo sapiens
In short: (§4)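 HeLa cells exposed 1 h to [3H]-labelled drug, washed three times with saline, then held 30 min at 37 °C in drug-free medium. After a 2 h digestion at 37 °C, crude DNA was ethanol-precipitated, purified on a CsCl density gradient, dialyzed and reprecipitated. DNA was quantified by A260. An aliquot was treated with DNase, and DNase-sensitive radioactivity was expressed as drug molecules per base pair.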

HeLa [19] = assay: Binding of 1x 10e-5 M [3H]HNMC to HeLa DNA; type: functional, Homo sapiens; in short: as §4
HeLa [20] = assay: Binding of 5x 10e-4 M [3H]HNMC to HeLa DNA; type: functional, Homo sapiens; in short: as §4
Mus musculus [21] = assay: In vivo antitumor activity against p-388 lymphocytic leukemia in mice at 3.13 mg/kg; type: functional
In short: (§5)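 Murine P388 lymphocytic leukemia model tested by the National Cancer Institute. Compound given once daily for 9 days; activity expressed as T/C.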

Mus musculus [22] = assay: In vivo antitumor activity against p-388 lymphocytic leukemia in mice at 12.5 mg/kg; Toxic; type: functional, organism-based; set-up: dose 12.5 mg/kg; in short: as §5
Schistosoma mansoni [23] = assay: Incorporation of 1.2 M *10e6 [3H]uridine in hycanthone(HC) resistant Schistosoma mansoni; type: functional
In short: (§6)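 Adult HC-resistant S. mansoni were treated in vitro, and [3H]uridine incorporation by the worms was measured. Values are % of control. Concentrations are given in M × 10^6.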

Schistosoma mansoni [24] = assay: Incorporation of 1.2 M*10e6 [3H]uridine in hycanthone(HC) sensitive Schistosoma mansoni; type: functional
Schistosoma mansoni [25] = assay: Incorporation of 6M *10e6 [3H]uridine in hycanthone(HC) resistant Schistosoma mansoni; type: functional; in short: as §6
Schistosoma mansoni [26] = assay: Day 50% survival of worms in culture of HC resistant Schistosoma mansoni; type: functional
In short: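 Adult HC-resistant S. mansoni were exposed in vitro and kept in culture. The value is the day by which 50% of worms were dead. Cultures were ended at different times in different experiments. Concentrations are given in M × 10^6.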

Schistosoma mansoni [27] = assay: Day 50% survival of worms in culture of HC sensitive Schistosoma mansoni; type: functional
[28] = (§7) Total radioactivity of [3H]HNMC was evaluated after 1 day; type: functional
In short: (§8)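 3H-labelled drug (0.02 µCi) was mixed with 50 µg calf thymus DNA in 0.1 M citrate-phosphate buffer, pH 7, and incubated in the dark for 1.5 h at 37 °C. The mix was diluted in saline and dialysed against saline at 4 °C. Duplicate samples drawn from inside the bags at intervals up to 4 days were counted directly.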

[29] = Total radioactivity of [3H]HNMC was evaluated after 2 hr; type: functional; in short: as §8
[30] = (§9) Total radioactivity of [3H]HNMC was evaluated after 3 days; type: functional; in short: as §8
[31] = as §9; type: functional; in short: as §8; remark: listed apart in the source
[32] = as §7; type: functional; in short: as §8; remark: listed apart in the source
HeLa [33] = assay: Incorporation of 2*10e-5 M [3H]uridine in HeLa cells in absence of HNMC measured as TCA precipitable radioactivity compared with non treated controls; type: functional, cell-based; conditions: Homo sapiens; in short: as §3
Mus musculus [34] = assay: In vivo antitumor activity against p-388 lymphocytic leukemia in mice at 6.25 mg/kg; type: functional; in short: as §5
Schistosoma mansoni [35] = assay: Incorporation of 6M *10e6 [3H]-uridine in hycanthone(HC) sensitive Schistosoma mansoni; type: functional
[36] = Total radioactivity of [3H]HNMC was evaluated after 2 hours; type: functional; in short: as §8
Mus musculus [37] = assay: In vivo antitumor activity against p-388 lymphocytic leukemia in mice at 5 mg/kg; type: functional; in short: as §5
Mus musculus [38] = assay: In vivo antitumor activity against p-388 lymphocytic leukemia in mice at 10 mg/kg; type: functional; in short: as §5
Mus musculus [39] = assay: In vivo antitumor activity against p-388 lymphocytic leukemia in mice at 2.5 mg/kg; type: functional; in short: as §5
Mus musculus [40] = assay: In vivo antitumor activity against p-388 lymphocytic leukemia in mice at 20 mg/kg; type: functional; in short: as §5
Schistosoma mansoni [41] = assay: Incorporation of 1.2 M *10e6 [3H]uridine in hycanthone(HC) sensitive Schistosoma mansoni; type: functional
Schistosoma mansoni [42] = assay: Incorporation of 6M*10e6 [3H]uridine in hycanthone(HC) resistant Schistosoma mansoni; type: functional; in short: as §6
Schistosoma mansoni [43] = assay: Incorporation of 6M*10e6 [3H]uridine in hycanthone(HC) sensitive Schistosoma mansoni; type: functional
Mus musculus [44] = assay: In vivo antitumor activity against p-388 lymphocytic leukemia in mice at 3.12 mg/kg; type: functional; in short: as §5
Mus musculus [45] = assay: In vivo antitumor activity against p-388 lymphocytic leukemia in mice at 12.5 mg/kg; type: functional; in short: as §5
Mus musculus [46] = assay: In vivo antitumor activity against p-388 lymphocytic leukemia in mice at 25 mg/kg; type: functional; in short: as §5
Schistosoma mansoni [47] = assay: Incorporation of 1.1 M *10e6 [3H]uridine in hycanthone(HC) resistant Schistosoma mansoni; type: functional; in short: as §6
Schistosoma mansoni [48] = assay: Incorporation of 1.1 M *10e6 [3H]uridine in hycanthone(HC) sensitive Schistosoma mansoni; type: functional
Schistosoma mansoni [49] = assay: Incorporation of 5.5 M*10e6 [3H]uridine in hycanthone(HC) resistant Schistosoma mansoni; type: functional; in short: as §6
Schistosoma mansoni [50] = assay: Incorporation of 5.5M*10e6 [3H]uridine in hycanthone(HC) sensitive Schistosoma mansoni; type: functional

Structure (SMILES): CCN(CC)CCNc1ccc(COC(=O)NC)c2sc3ccccc3c(=O)c12
- Radioactivity (Nucleic Acid [1]): 134000 c.p.m.
- Radioactivity (Nucleic Acid [2]): 11500 c.p.m.
- Radioactivity (Nucleic Acid [3]): 9500 c.p.m.
- Radioactivity (Nucleic Acid [4]): 12300 c.p.m.
- Radioactivity (Nucleic Acid [5]): 8000 c.p.m.
- Radioactivity (Nucleic Acid [6]): 6900 c.p.m.
- Radioactivity (Nucleic Acid [7]): 5100 c.p.m.
- Radioactivity (Nucleic Acid [8]): 15000 c.p.m.
- Radioactivity (Nucleic Acid [9]): 14800 c.p.m.
- Radioactivity (Nucleic Acid [10]): 52000 c.p.m.
- Radioactivity (Nucleic Acid [11]): 16000 c.p.m.
- Radioactivity (Nucleic Acid [12]): 15000 c.p.m.
- Radioactivity (HeLa [13]): 6%
- Radioactivity (HeLa [14]): 4%
- Radioactivity (HeLa [15]): 11%
- Radioactivity (HeLa [16]): 24%
- Radioactivity (HeLa [17]): 57%
- Drug mol/base pair (HeLa [18]): 0.00105
- Drug mol/base pair (HeLa [19]): 8.4e-05
- Drug mol/base pair (HeLa [20]): 0.000203
- T/C (Mus musculus [21]): 132%
- T/C (Mus musculus [22]): Toxic
- Control (Schistosoma mansoni [23]): 39%
- Control (Schistosoma mansoni [24]): 21%
- Control (Schistosoma mansoni [25]): 11%
- Effect (Schistosoma mansoni [26]): 8 days
- Effect (Schistosoma mansoni [27]): 9 days
- Radioactivity [28]: 1750 c.p.m.
- Radioactivity [29]: 27500 c.p.m.
- Radioactivity [30]: 1350 c.p.m.
- Radioactivity [31]: 100 c.p.m.
- Radioactivity [32]: 150 c.p.m.
- Radioactivity (HeLa [33]): 2%
- T/C (Mus musculus [34]): 166%
- Control (Schistosoma mansoni [35]): 3%
- Radioactivity [36]: 27500 c.p.m.

Structure (SMILES): CCN(CC)CCNc1ccc(COC(=O)OC)c2sc3ccccc3c(=O)c12
- T/C (Mus musculus [37]): 124%
- T/C (Mus musculus [38]): 124%
- T/C (Mus musculus [39]): 118%
- T/C (Mus musculus [40]): 122%
- Control (Schistosoma mansoni [23]): 80%
- Control (Schistosoma mansoni [41]): 32%
- Control (Schistosoma mansoni [42]): 28%
- Control (Schistosoma mansoni [43]): 6%
- Effect (Schistosoma mansoni [26]): 13 days and 6 days
- Effect (Schistosoma mansoni [27]): 7 days and 6 days

Structure (SMILES): CCCCNC(=O)OCc1ccc(NCCN(CC)CC)c2c(=O)c3ccccc3sc12
- T/C (Mus musculus [44]): 119%
- T/C (Mus musculus [45]): 104%
- T/C (Mus musculus [46]): 129%
- Control (Schistosoma mansoni [47]): 100%
- Control (Schistosoma mansoni [48]): 34%
- Control (Schistosoma mansoni [49]): 100%
- Control (Schistosoma mansoni [50]): 31%
- Effect (Schistosoma mansoni [27]): >12 days
- T/C (Mus musculus [34]): 135%
